Test system: MS2 coat protein
Assay: apparent Kd, MS2 coat protein; higher = weaker binding; RNA-MaP array; FMN 200 µM where present
Method in brief: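 SNAP-549-labelled MS2 coat protein, doubled from 0.7 or 1.5 nM to 3 µM, was titrated over designs transcribed by stalled E. coli RNA polymerase on Illumina sequencing-chip clusters. Titrations were run without and then with constant ligand in 100 mM Tris-HCl pH 7.5, 80 mM KCl, 4 mM MgCl2, BSA, DTT, yeast tRNA and Tween-20. The apparent Kd is the median of filtered per-cluster fits to green signal normalised to red-channel RNA signal and control-cluster median Fmax.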

[1] = designed as: OFF switch for flavin mononucleotide, no ligand
[2] = ligand present: flavin mononucleotide, designed as: OFF switch for flavin mononucleotide
[3] = designed as: ON switch for flavin mononucleotide, no ligand
[4] = ligand present: flavin mononucleotide, designed as: ON switch for flavin mononucleotide

Sequence	apparent Kd [1] [nM]	apparent Kd [2] [nM]	apparent Kd [3] [nM]	apparent Kd [4] [nM]
UAAUUGUGAGGAUAUUCGAAUAACACGGAGACGUGUUGUUCGGAGAAGGCACAUGAGGAUCACCCAUGUUCCUU	17.5	102		
AAAUAGAAUGAGGAUAUCGUACUGGAUAUAGUGCGAGAAGGCAUUACAUGAGGAUCACCCAUGUUUUGUUGGGA	25.6	76.6		
UCAGGCUUCGAGAAGGACAUGAAUCGUAGCAUUGCUACGAUGAAAUAUACAUGAGGAUCACCCAUGUAGGAUAUCGGAGUCUGC	5.35	6.13		
GUAGAGUAGUGAGGAUAUACGAGCUCGAUAGAGCGGCGAUCCAUUAAUACAUGAGGAUCACCCAUGUAGAAGGCACUUCUCUAC	5.83	72		
AGCUGACGAGGAUAUACAUGAGGAUCACCCAUGUUGGUUCAGCGACUUCGGUCGCAAUGUAGAAGGCGUCAGCU	450	327		
CUGCGGUAGGAGAAGGACGGCGGGUUAUUUUCGUACAUGAGGAUCACCCAUGUAGGAUAUCCUACCUCAGGCGGCCUACUACAG	19.9	30		
AAAAAGUAAGGAUAUCGGCGGCGGCGGAGGCGGCGGCGGCUCGAGAAGGUACAUGAGGAUCACCCAUGUAAAAA	29.2	15.3		
AAAGACAGAGGAUAUACAUGAGGAUCACCCAUGUGGCGAAAAAAAAUCCAUUUGGCAUGUAGAAGGCUGUAUGA	144	128		
AAGUUUUUACAAGGAUAUCAGUUGUUUAUAAAUUAAACAUGAGGAUCACCCAUGUAACAAAGGAGUGAGAAGGUGUGAUGGAAA			545	283
AAACAUGUCCGAGGAUAUCUGGAAACAUUUUCAAGAGAAGGCGGACAUGAGGAUCACCCAUGUCUCACCUCAUCAAAUCCAAGU	8.24	30.2		
CCUAUGUGAGGAUAUAGCCACAUUACGAAUAAGUAGUGUGGCUAGAAGGUACAUGAGGAUCACCCAUGUAUGGG	167	84.1		
GCGUAUUAGGUGUAGCUAGACAUUCAAGAAGGGUGAAGAACAUGAGGAUCACCCAUGUAGUUUUUACAGGAUAUUGAUUUACGC			269	14.9
GGUCUGAUAUGAGGAUAUGCUCAGGAAUACUGAGCAGAAGGCAUGUGAAAACAUGAGGAUCACCCAUGUAUGAUCUACAGACCA			47	21.8
UUUUAGGGAGGAUAUACAUUUUUUUUAUUAUCCUCAUUAUUACAUGAGGAUCACCCAUGUAGAAGGCCCAUUUU	60.7	146		
AGUAAGAUGCAGAAGGUGUUAGCUAGAGCUACGACAUGAGGAUCACCCAUGUACUAGAAACAGUACAAGGAUAUGCAUCUUACC			18.9	6.52
UGGUACUAGGGAGGAUAUGGGACGAUACAUGAGGAUCACCCAUGUUUAAGAAUGCCGAGAGGCAACUAGAAGGCCCUAGUACCU			494	21.7
AAGUCGUGAGGAUAUACAUGGAUAUACAUUUAUGUGGACCUACAUGAGGAUCACCCAUGUAGAAGGCACGAAUA	85.2	69.4		
GGGUACAUCCGAGGAUAUCAUGUAAAUACAUGAGGAUCACCCAUGUCGAUGGAGACAUCGGAGAUUGAGAAGGCCGAUGUACCG			344	22.9
CACUCGUGUCUAGGAUAUGAGUGACAAGCGCGAGAUUUUCUCGCCGCUAGCUCAGAAGGAGACAUGAGGAUCACCCAUGUAAGG	59.7	12.5		
UGGUACUAGGGAGGAUAUGGGAAGAUACAUGAGGAUCACCCAUGUUUAAGAAUGCCUAGAGGCAACUAGAAGGCCCUAGUACCU			393	19.1

Reference: the EternaBench riboswitch data
